Rows were chosen to be rich in hits. Some 1.2% of all compounds tested hit in one or more screens of this group.
AF4-AF9 inh = blocks AF4 peptide binding to human AF9; hit rate 0.47% among 350,000; P42568; inhibition, % at 10 µM; AID 651704; AlphaScreen, biotin-AF4 peptide binding to FLAG-AF9;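 active = every replicate reaching a set inhibition limit, whatever the replicate mean, cut at about 25% in these data; inconclusive = mean inhibition reaches that limit but some replicates miss it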
FN deposition inh = fibronectin deposition inhibition. inhibition, % at 12.6 µM. AH1F fibroblasts, Alexa488-fibronectin deposition fluorescence, overnight. hit rate 0.086% among 350,000;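 active = mean inhibition across replicates of 30% or more, regardless of how many single replicates reach that level; inconclusive = mean under 30% yet at least half of replicates reach 30%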
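material = AH1F fibroblast monolayer depositing Alexa488-labelled fibronectin into matrix | amount = 10000 AH1F cells/well | buffer or medium = DMEM plus 2% serum, read in PBS | incubation = 1 h cell adhesion before compound, then overnight fibronectin incubation | detection = fluorescence at 485 nm excitation, 525 nm emission | evaluation = percent inhibition as loss of matrix-bound fibronectin fluorescence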
RAD52 anneal inh = inhibitors of human RAD52 DNA annealing | recombinant RAD52 DNA annealing, FRET fluorescence | inhibition, % at 18.7 µM | hit rate 0.46% among 360,000;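 active = every replicate showing at least 50% inhibition; inconclusive = mean inhibition at least 50% but not in every replicate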
Target sequence (P43351 whole entry, looked up): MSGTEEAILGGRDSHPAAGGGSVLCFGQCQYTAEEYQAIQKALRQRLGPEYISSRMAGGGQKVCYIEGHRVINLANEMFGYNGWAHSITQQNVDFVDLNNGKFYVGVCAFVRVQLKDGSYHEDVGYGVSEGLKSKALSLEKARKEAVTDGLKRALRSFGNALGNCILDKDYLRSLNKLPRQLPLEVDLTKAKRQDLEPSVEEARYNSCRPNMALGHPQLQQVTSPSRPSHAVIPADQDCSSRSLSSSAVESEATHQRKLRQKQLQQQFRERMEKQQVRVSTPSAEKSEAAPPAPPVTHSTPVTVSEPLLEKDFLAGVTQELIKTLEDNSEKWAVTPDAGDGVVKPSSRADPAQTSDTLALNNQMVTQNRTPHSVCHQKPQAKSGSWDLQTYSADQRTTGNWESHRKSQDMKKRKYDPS
RAD54 branch = RAD54 (human) branch migration inhibition. Q92698. RAD54 Holliday junction branch migration, FAM/BHQ fluorescence. inhibition, % at 10.4 µM. hit rate 0.14% among 360,000. AID 602329;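 active = mean normalized replicate activity at least 40 and at least half of replicates scoring 40 or more; inconclusive = only one of the two criteria met; inactive = mean below 40 and under half of replicates reaching 40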;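 note: inhibitors cause a drop in the FAM fluorescence signal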
NSD2 inh = NSD2 (human) methyltransferase inhibition. NSD2 peptide methylation, AlphaScreen, 120 min. inhibition, % at 12.5 µM. O96028. hit rate 0.54% among 310,000; in the data active = inhibition above about 50%
Glyco luc inh = blocks N-linked glycosylation in D54 reporter cells | reporter increase, % at 12.5 µM | hit rate 0.23% among 360,000 | AID 588692 | D54 ERlucT glycosylation luciferase reporter, 24 h; percent of 100 nM tunicamycin response;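 active = mean luciferase reporter signal, scaled so untreated is 0 and the glycosylation-blocking control 100, at or above a set limit in every replicate; inconclusive = mean reaches the limit but not every replicate does; inactive = mean below the limit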;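 note: luciferase carries N-glycosylation sites so blocking glycosylation raises the light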
RAD52 DNA ctr = binds DNA, flagging false RAD52 inhibitor hits; hit rate 8% among 1,000; shares compounds with RAD52 anneal inh; AID 652128; AC50, µM; Salmon sperm DNA/acridine orange FP displacement, DNA binding;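 active = fitted half-maximal concentration for signal loss at or below twice the highest dose tested, in every separate run, actives reach about 64 µM in these data; inconclusive = runs disagree, or flat partial signal loss, or poor fit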
Of the large screens only hits and unclear results are named; the others gave an inactive call (follow-up assays come after a bar, where shown); ! = a repeat was not active.

COC(=O)c1ccc(-n2c(C)cc(C(=O)CCl)c2C)cc1	none
CN(C)CCCN(C(=O)/C=C/c1cccs1)c1nc2ccc(F)cc2s1	RAD52 anneal inh 58 | RAD52 DNA ctr inactive
O=C(Nc1cccc(C(=O)Nc2cccc(Br)c2)c1)c1ccccc1	RAD52 anneal inh 94 | RAD52 DNA ctr inactive
O=C1/C(=C\c2ccccc2)CN(C(=O)CCN2CCCCC2)C/C1=C/c1ccccc1	RAD52 anneal inh 55 (no result: RAD54 branch, NSD2 inh) | RAD52 DNA ctr inactive
COc1ccc(C2c3ccc4ccccc4c3Oc3ncn(CCCN(C)C)c(=N)c32)cc1 (centres undefined)	AF4-AF9 inh 33, RAD52 anneal inh 80 | RAD52 DNA ctr inactive
Cn1c(-c2csc(-c3cccc(C(F)(F)F)c3)n2)n[nH]c1=S	RAD52 anneal inh 96 (no result: RAD54 branch) | RAD52 DNA ctr inactive
COc1cc(CNC(C)(C)CO)cc(Br)c1OCc1ccc(Cl)cc1Cl	RAD52 anneal inh 55 (no result: RAD54 branch) | RAD52 DNA ctr inactive
CCN(CC)CCCNC(=O)c1csc(Nc2cccc3ccccc23)n1	RAD52 anneal inh 92 | RAD52 DNA ctr inactive
CC1CCCN(C2=C(NS(=O)(=O)c3ccc(Cl)cc3)C(=O)c3ccccc3C2=O)C1 (centres undefined)	none (no result: RAD54 branch)
OC(CN1CCNCC1)Cn1c2ccccc2c2ccccc21 (centres undefined)	RAD52 anneal inh 79 | RAD52 DNA ctr inactive
O=C(Nc1ccc2c(c1)[C@@H]1C[C@H](CC(=O)N3CCOCC3)O[C@@H](CO)[C@@H]1O2)NC1CCCC1	none (no result: NSD2 inh, Glyco luc inh)
Cc1nc2cc(-c3cccs3)nn2c(NCC(C)(C)CN(C)C)c1C	none (no result: FN deposition inh, RAD54 branch)
C[C@H]1CN(C)C(=O)c2cc(N(C)C)ccc2O[C@@H]1CN(C)C(=O)OC(C)(C)C	none (no result: AF4-AF9 inh, RAD52 anneal inh, RAD54 branch, NSD2 inh, Glyco luc inh)
COc1ccc(-c2csc(Nc3ccc(S(=O)(=O)Nc4cc(OC)nc(OC)n4)cc3)n2)cc1	none (no result: AF4-AF9 inh, FN deposition inh, RAD52 anneal inh, NSD2 inh)
Cc1nc([N+](=O)[O-])c(Sc2nc3ccccc3[nH]2)n1Cc1ccccc1	none
CN(C)CCCNC(=O)c1ccc(-c2cc3nc(NCc4cccnc4)n(C)c(=O)c3s2)cc1	RAD52 anneal inh 76 | RAD52 DNA ctr inactive
COc1ccc(NC(=O)Nc2ccc3c(c2)C(=O)N([C@H](C)CO)C[C@@H](C)[C@@H](CN(C)Cc2ccc4c(c2)OCO4)OCCCC[C@H](C)O3)cc1	RAD52 anneal inh 59! (no result: NSD2 inh, Glyco luc inh) | RAD52 DNA ctr inactive
CCc1nc2ccc(C(=O)N3CCc4ccccc4C3)cc2nc1CC	none (no result: AF4-AF9 inh, FN deposition inh, RAD52 anneal inh, RAD54 branch, Glyco luc inh)
COc1ccccc1C1c2ccc3ccccc3c2Oc2ncn(CCN(C)C)c(=N)c21 (centres undefined)	RAD52 anneal inh 60 | RAD52 DNA ctr inactive
Oc1ccc(NC(=S)N=Nc2c(O)[nH]c3ccc(Br)cc23)cc1	none (no result: NSD2 inh)
Cc1cc(N2CCNC[C@@H]2C)ccc1N1CCN(Cc2ccccc2)[C@@H](C)C1	RAD52 anneal inh 51 (no result: AF4-AF9 inh, RAD54 branch, NSD2 inh, Glyco luc inh) | RAD52 DNA ctr inactive
O=C(NCC[C@H]1CC[C@@H](NC(=O)c2cccnc2)[C@H](CO)O1)Nc1ccc(Cl)cc1	none (no result: FN deposition inh, NSD2 inh, Glyco luc inh)
CCN(CC)CCC(=O)Nc1cccc2c1C(=O)c1ccccc1C2=O	RAD52 anneal inh 78, RAD54 branch 95, Glyco luc inh 110 | RAD52 DNA ctr 9µM
Cc1ccc2sc(N(CCCN(C)C)C(=O)c3ccc(S(=O)(=O)N(C)Cc4ccccc4)cc3)nc2c1C	RAD52 anneal inh 60 (no result: FN deposition inh) | RAD52 DNA ctr inactive
COc1ccc(OC)c2sc(N(CCN(C)C)C(=O)/C=C/c3cccs3)nc12	RAD52 anneal inh 101, RAD54 branch 90 | RAD52 DNA ctr inactive
CCOc1ccccc1/C=N/NC(=O)c1nnn(-c2nonc2N)c1CN1CCCC1	none
Cn1c(=O)[nH]c(=O)c2c1nc(NCCN)n2CCOc1ccccc1	none
C[C@@H](NC(=O)C[C@H]1CC[C@H](NC(=O)c2cccnc2)[C@H](CO)O1)c1ccccc1	none (no result: NSD2 inh, Glyco luc inh)
CC(C)NC(=O)N(C)C[C@H]1Oc2cc(C#CCN(C)C)ccc2S(=O)(=O)N([C@@H](C)CO)C[C@H]1C	none (no result: NSD2 inh, Glyco luc inh)
CCOc1cccc2sc(N(CCCN(C)C)C(=O)c3ccc(S(=O)(=O)N(CC)Cc4ccccc4)cc3)nc12	RAD52 anneal inh 65 | RAD52 DNA ctr inactive
Cc1cccn2c(=O)c3cc(C(=O)NC(C)c4ccccc4)c(=N)n(CCCn4ccnc4)c3nc12 (centres undefined)	RAD52 anneal inh 68 (no result: RAD54 branch, NSD2 inh) | RAD52 DNA ctr inactive
COc1ccccc1C(=O)Nc1ccc2c(c1)C(=O)N(C)C[C@@H](OC)[C@H](C)CN(CC1CC1)[C@@H](C)CO2	none (no result: NSD2 inh, Glyco luc inh)
CCCNC(=O)N1[C@@H]2c3ccc(-c4cccc(OC)c4)c(=O)n3C[C@H]1[C@H](CO)[C@H]2C(=O)NC1CCC1	none (no result: FN deposition inh, NSD2 inh, Glyco luc inh)
c1ccc2c(c1)C1=NCCN1c1ccccc1-2	RAD52 anneal inh 82, Glyco luc inh 78 (no result: RAD54 branch) | RAD52 DNA ctr inconclusive
CCCCOc1cc(C(=O)OCCN(CC)CC)ccc1N	RAD52 anneal inh 85! (no result: NSD2 inh) | RAD52 DNA ctr inactive
CC(=O)c1c(C)[nH]c(C(=O)Nc2ccccc2N2CCOCC2)c1C	none
CCCCNC(=S)Nc1ccc2nc(N3CCN(CC)CC3)cc(C)c2c1	RAD52 anneal inh 57 | RAD52 DNA ctr inactive
CN(C)CCNc1ccc2nnn3c4ccc(O)cc4c(=O)c1c23	Glyco luc inh inconclusive (no result: RAD54 branch, NSD2 inh)
CCOC(=O)c1c(NC(=O)C[n+]2ccc(Cc3ccccc3)cc2)sc(C)c1C	RAD52 anneal inh 50 (no result: RAD54 branch, NSD2 inh) | RAD52 DNA ctr inactive
CCCN1[C@@H]2c3ccc(-c4cccc(F)c4)c(=O)n3C[C@@H]2[C@@H](CO)[C@@H]1C(=O)N(C)C	none (no result: FN deposition inh, NSD2 inh, Glyco luc inh)
CN(C)CCNC(=O)c1cccc(-c2cnc3c(NC=O)cc(-c4cc(F)c(F)c(F)c4)cn23)c1	RAD52 anneal inh 67 | RAD52 DNA ctr inactive
COc1cccc(C2=CC(=O)C(C(C)(C)C)N2C(C)(C)C)c1 (centres undefined)	RAD52 anneal inh 79 (no result: NSD2 inh) | RAD52 DNA ctr inactive
C[C@@H]1CN([C@H](C)CO)C(=O)c2cccc(NS(=O)(=O)c3ccc(Cl)cc3)c2O[C@H]1CN(C)C(=O)Nc1ccccc1	none (no result: FN deposition inh, NSD2 inh, Glyco luc inh)
CCN1CCN(CCNC(=O)c2ccc(/C=C3/Sc4ccccc4N(Cc4ccccc4C)C3=O)cc2)CC1	RAD52 anneal inh 55 | RAD52 DNA ctr inactive
CCN(CC)CC(O)Cn1c(C)c(-c2ccccc2)c2cc([N+](=O)[O-])ccc21 (centres undefined)	AF4-AF9 inh 37, RAD52 anneal inh 64 | RAD52 DNA ctr inactive
CCC(C)(C)c1ccc(OCCCC[n+]2cccc(C)c2C)c(C(C)(C)CC)c1	RAD52 anneal inh 66 | RAD52 DNA ctr inactive
CN(C)CCCNc1nc2cc(-c3cnn(C)c3)sc2c(=O)n1C	AF4-AF9 inh inconclusive, RAD52 anneal inh 59 | RAD52 DNA ctr inactive
